Compound activity: PubChem BioAssay, several laboratories
Diaph act CS: activates diaphorase or chemically reduces, flagging diaphorase assay artifacts | Diaphorase/resazurin coupled assay, resorufin fluorescence, 16 min; stronger effect = higher value; 1 = vehicle wells, 0 = NADH-free wells | actives 0.005% (n = 190,000) | AID 1229 | activation factor at 20 µM;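 active = diaphorase activity raised at least twofold by the compound at 20 µM; inactive = activation factor below 2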
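Material: bacterial diaphorase enzyme (C. kluyveri); amount: enzyme 0.07 U/mL final; reagent: NADH substrate 0.114 mM plus resazurin dye 0.1 mM, final; doses: single compound dose of 20 µM, 1% DMSO final; timing: 16 min enzyme reaction, ambient temperature; measured by: fluorescence of resorufin, 544 nm excitation, 590 nm emission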
PfGluPho inh: PfG6PD (Plasmodium falciparum) enzyme inhibition; AID 504690; inhibition, % at 20 µM; PfGluPho enzyme, NADPH resazurin-diaphorase fluorescence; actives 0.78% (n = 350,000);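 active = inhibition reaching at least a set limit at 20 µM in the primary screen, cut at about 59% in these data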
DTT redox prof: compounds producing H2O2 with reducing agent – biochemical, NIH compound library profiling, artefact control for MLSCN library redox annotation, primary screen | DTT-dependent redox cycling H2O2, phenol red/HRP absorbance; 100% = 100 µM peroxide control, 0% = buffer | activation, % at 10 µM | actives 0.03% (n = 200,000) | AID 878;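 active = activation of at least 50% relative to the plate's high and low controls in the primary single-dose screen; inactive = activation below 50%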;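 note: compound incubated with DTT at 0.8 mM final as the reducing agent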
G6PDH CS: L. mesenteroides G6PDH inhibition counter-screen; AID 1020; actives 0.12% (n = 200,000); Purified L. mesenteroides G6PDH, diaphorase/resazurin coupled fluorescence, 45 min; inhibition, % at 5 µM
Diaph inh CS: diaphorase inhibition or chemical oxidation counter-screen; actives 0.69% (n = 190,000); AID 1217; diaphorase resazurin-to-resorufin fluorescence, NADH, 16 min; bacterial (C. kluyveri) enzyme, not human; inhibition, % at 20 µM;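 active = primary screen inhibition at 20 µM above a set limit, cut at about 50% in these data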
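Assay system: diaphorase enzyme from Clostridium kluyveri; Input: enzyme working solution with 0.14 U/mL diaphorase; Timing: 16 min at room temperature; Technique: resorufin fluorescence, excitation 544 nm, emission 590 nm; Benchmarks: positive control minus NADH, DMSO neutral control.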
L major viab: inhibitors of Leishmania major promastigote growth; Leishmania major promastigotes, resazurin fluorescence viability; inhibition, % at 10 µM; actives 9% (n = 200,000);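 note: promastigotes grown with compound for 44 hours at 28 °C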
Numbers stand for hits; . = inactive; / = no result shown. The full list was thinned out, with hits kept by preference. Cut-off read from the data, not from the text of the source, unless noted: active = inhibition above about 50%; inactive = the rest.

SMILES | Diaph act CS | PfGluPho inh | DTT redox prof | G6PDH CS | Diaph inh CS | L major viab
COc1ccc(Br)c(C(=O)Nc2cccc(S(=O)(=O)N3CCOCC3)c2)c1 | / | . | / | / | / | /
CCCOc1ccc(N2C(=O)CC(N(CCc3ccc(OC)cc3)C(=O)c3ccccc3)C2=O)cc1 (stereo not given) | / | . | / | / | / | /
CCN(CC)CCOc1ccc2nc(N(C)C)sc2c1 | . | . | . | . | . | .
CCN1CCN(C(=S)Nc2ccc3nc(N4CCN(C)CC4)cc(C)c3c2)CC1 | . | . | . | . | . | 67
CC(=O)Nc1ccc(NC(=O)c2ccc(NS(=O)(=O)c3cc(C(C)(C)C)cc(C)c3C)cc2)cc1 | . | . | . | . | . | 51.9
O=C(NC(=S)N1CCCCC1)c1cccs1 | . | . | . | . | . | 55
O=C(O)C1OC(Oc2c(-c3ccc(O)c(O)c3)oc3cc(O)cc(O)c3c2=O)C(O)C(O)C1O (stereo not given) | . | . | . | . | 55 | .
Cc1ccc2nc(-c3ccc(NS(=O)(=O)c4ccc(F)cc4)cc3)sc2c1 | . | . | . | . | . | 65
CC(=O)c1ccc(Nc2cc(C)nc3c(C)cc(C)cc23)cc1 | . | . | . | . | . | 100
C/C(N)=C(/C#N)C(=O)COC(=O)c1ccc(NC(N)=O)cc1 | / | . | / | / | / | /
O=C(c1ccco1)N1CCCN(Cc2nc(-c3ccc4c(c3)OCO4)no2)CC1 | . | . | . | . | . | .
O=C(Nc1ccc2c(c1)OCO2)c1ccc2c(c1)S(=O)(=O)c1ccccc1C2=O | / | . | / | / | / | /
CCN(CC)CCCN1C(=O)c2oc3ccccc3c(=O)c2C1c1cc(OC)ccc1OC (stereo not given) | . | . | . | . | . | .
CC1CCCN(Cc2c(O)ccc3c(=O)c(-c4nc5ccccc5s4)c(N)oc23)C1 (stereo not given) | . | . | . | . | . | 100.7
COc1ccccc1-n1c(SCC(=O)Nc2ccc3c(c2)OCO3)nc2c(c1=O)SCC2 | . | . | . | . | . | 89
COC(=O)c1ccc(NC(=S)NC2CCCCC2)cc1 | . | . | . | . | . | 87.0
CCOc1ccc(N2CC(C(=O)NC3CCCC3)CC2=O)cc1 (stereo not given) | / | . | / | / | / | /
CCN(C(C)=O)c1ccc(Oc2nc(OC)cc(OC)n2)cc1 | . | . | . | . | . | .
CCn1c(SCc2nc3sc(C(=O)O)c(C)c3c(=O)[nH]2)nc2ccccc21 | . | . | . | . | 60.9 | .
CN(C)CCOC(C1CCCCC1)C1CCCCC1 | . | . | . | . | . | 50
Cc1cccc(NC(=S)NC2CC3CCC(C2)N3Cc2ccco2)c1C (stereo not given) | . | . | . | . | . | 90
CCOC(=O)c1c(C2CC2)csc1NC(=O)COC(=O)c1cc(OC)c(OC)cc1[N+](=O)[O-] | . | . | . | . | . | 91
CCN(CC)CCn1c(=N)n(CC(O)COc2ccccc2)c2ccccc21 (stereo not given) | / | . | / | / | / | /
Cc1[nH]c2ccccc2c1/C=N/NC(=O)c1cccc(Br)c1 | / | . | / | / | / | /
O=C(CNC(=O)c1cccc([N+](=O)[O-])c1)OCCCC(=O)c1ccc(F)cc1 | / | . | / | / | / | /
Cc1c(CCCN)c2ccccc2n1Cc1ccccc1 | / | . | . | . | / | 91.9
CCOC(=O)Cc1csc(NC(=O)c2cc3c(s2)CCCC3)n1 | . | . | . | . | . | 91.2
O=C(Cn1cncn1)N/N=C/c1ccc(Cl)cc1 | . | . | . | . | . | .
O=C(CC1NC(=O)NC1=O)Nc1ccc(Cl)cc1 (stereo not given) | . | . | . | . | . | .
O=C(Nc1ccc(OCc2ccccc2Cl)cc1)c1cccnc1 | / | . | / | / | / | /
